Results: ChEMBL document CHEMBL2057154, “Discovery and optimization of novel purines as potent and selective CB2 agonists” (Bioorg Med Chem Lett, 2012)
≈ marks a conversion by molar mass, not a printed value. Calls of active or inactive are those of the source. The calls are words filed in the database; no cut-off is given here.

Assays:
[1] = Ratio of drug uptake in brain to plasma of Sprague-Dawley rat; format: ADME; conditions: read-out: BPR
[2] = Aqueous solubility of the compound at pH 7; format: physicochemical; conditions: buffer
Homo sapiens [3] = species on record: Homo sapiens; assay: (§1) Binding affinity to 5HT1
cytochrome P450 = cytochrome P450 (Homo sapiens, UniProt P04798+P05177+P05181+P08684+P10632+P10635+P11509+P11712+P13584+P20813+P20815+P20853+P24462+P24903+P33260+P33261+P51589+P78329+P98187+Q02928+Q08477+Q16678+Q16696+Q5TCH4+Q6VVX0+Q7Z449+Q8TAV3+Q96SQ9+Q9HB55); assay: Inhibition of cytochrome P450; format: ADME
[4] = Lipophilicity, log P of the compound; format: physicochemical; conditions: octanol/water
Rattus norvegicus [5] = assay: Analgesic activity in monoiodoacetic acid rat model of osteoarthritic pain assessed as decrease in pain at 3 mg/kg, po measured after 29 days relative to control; format: functional, organism-based; parameters: dose 3 mg/kg
[6] = Drug metabolism in rat liver microsomes at 4 uM after 30 mins by LC-ESI/MS analysis; format: ADME, Microsome; conditions: read-out: Drug metabolism
Cannabinoid receptor 1 [7] = target: T1, Cannabinoid receptor 1 (Homo sapiens, UniProt P21554); assay: Agonist activity at human CB1 receptor expressed in CHO cells assessed as [35S]-GTPgammaS binding preincubated for 25 mins measured after 30 mins by scintillation proximity assay; format: functional, cell-based
T1 sequence (P21554 whole entry): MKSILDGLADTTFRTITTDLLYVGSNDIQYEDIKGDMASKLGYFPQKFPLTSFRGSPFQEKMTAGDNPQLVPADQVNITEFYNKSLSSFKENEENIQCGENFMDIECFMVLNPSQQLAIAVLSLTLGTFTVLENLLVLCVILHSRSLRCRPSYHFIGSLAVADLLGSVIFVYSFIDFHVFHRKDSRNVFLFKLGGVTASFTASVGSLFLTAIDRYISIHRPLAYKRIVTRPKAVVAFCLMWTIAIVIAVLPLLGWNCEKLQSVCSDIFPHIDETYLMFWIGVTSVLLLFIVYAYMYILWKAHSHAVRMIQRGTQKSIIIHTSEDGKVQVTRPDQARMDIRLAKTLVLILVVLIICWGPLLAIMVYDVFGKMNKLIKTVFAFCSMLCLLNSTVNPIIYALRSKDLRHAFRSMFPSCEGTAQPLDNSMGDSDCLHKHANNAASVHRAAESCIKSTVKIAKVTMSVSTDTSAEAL

Cannabinoid receptor 2 [8] = target: T2, Cannabinoid receptor 2 (Homo sapiens, UniProt P34972); assay: Agonist activity at human CB2 receptor expressed in CHO cells assessed as [35S]-GTPgammaS binding preincubated for 25 mins measured after 30 mins by scintillation proximity assay relative to control; format: functional, cell-based
T2 sequence (P34972 whole entry): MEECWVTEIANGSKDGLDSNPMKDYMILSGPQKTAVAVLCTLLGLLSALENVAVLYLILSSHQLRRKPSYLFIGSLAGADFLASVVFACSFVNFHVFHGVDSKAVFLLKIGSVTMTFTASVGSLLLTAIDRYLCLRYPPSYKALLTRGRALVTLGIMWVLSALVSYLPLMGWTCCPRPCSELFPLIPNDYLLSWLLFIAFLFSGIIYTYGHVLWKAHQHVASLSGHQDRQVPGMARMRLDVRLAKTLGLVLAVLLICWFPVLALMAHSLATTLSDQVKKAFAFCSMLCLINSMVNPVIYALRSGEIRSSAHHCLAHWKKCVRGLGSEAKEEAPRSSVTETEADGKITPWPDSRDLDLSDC

Cannabinoid receptor 2 [9] = target: T2, Cannabinoid receptor 2; assay: Agonist activity at human CB2 receptor expressed in CHO cells assessed as [35S]-GTPgammaS binding preincubated for 25 mins measured after 30 mins by scintillation proximity assay; format: functional, cell-based
[10] = Drug metabolism in dog liver microsomes at 4 uM after 30 mins by LC-ESI/MS analysis; format: ADME, Canis lupus familiaris, Microsome; conditions: read-out: Drug metabolism
Homo sapiens [11] = species on record: Homo sapiens; assay: Selectivity ratio of EC50 for human CB1 receptor to EC50 for human CB2 receptor
[12] = Drug metabolism in human liver microsomes at 4 uM after 30 mins by LC-ESI/MS analysis; format: ADME, Microsome; conditions: read-out: Drug metabolism
[13] = Solubility of the compound in simulated gastrointestinal fluid at pH 6.8; format: physicochemical
Method in brief: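 Solubility determined in simulated GI fluid at pH 6.8.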

[14] = Volume of distribution in Sprague-Dawley rat at 1 mg/kg, iv; format: ADME, organism-based; parameters: dose 1 mg/kg, route intravenous; conditions: in vivo
Method in brief: (§2)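 Male Sprague–Dawley rats dosed 1 mg/kg iv and 1 mg/kg po; plasma pharmacokinetic parameters derived from the iv and oral arms.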

[15] = Oral bioavailability in Sprague-Dawley rat at 1 mg/kg; format: ADME, organism-based; conditions: in vivo; method in brief: as §2
Cannabinoid receptor 2 [16] = target: T3, Cannabinoid receptor 2 (Rattus norvegicus, UniProt Q9QZN9); assay: Displacement of [3H]-CP-55,940 from rat CB2 receptor expressed in CHO cells; format: cell-based
T3 sequence (Q9QZN9 whole entry): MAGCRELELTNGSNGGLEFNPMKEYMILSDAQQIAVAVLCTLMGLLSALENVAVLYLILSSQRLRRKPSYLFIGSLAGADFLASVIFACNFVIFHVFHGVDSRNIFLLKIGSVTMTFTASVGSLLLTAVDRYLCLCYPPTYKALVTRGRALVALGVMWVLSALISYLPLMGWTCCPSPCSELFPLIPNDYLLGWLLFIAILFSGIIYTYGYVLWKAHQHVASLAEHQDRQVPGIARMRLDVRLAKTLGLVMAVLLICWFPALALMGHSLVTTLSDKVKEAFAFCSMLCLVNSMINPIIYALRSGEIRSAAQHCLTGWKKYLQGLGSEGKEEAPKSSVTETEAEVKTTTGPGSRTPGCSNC

Rattus norvegicus [17] = assay: Analgesic activity in monoiodoacetic acid rat model of osteoarthritic pain assessed as decrease in pain at 10 mg/kg, po pretreated with CB2 antagonist SR144528 at 3 mg/kg, ip administered 30 mins prior to compound treatment; format: functional, organism-based
Method in brief: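 SR-144528 given at 3 mg/kg ip 30 min before the oral test dose (10 mg/kg) in the rodent monoiodoacetic acid osteoarthritic knee pain model.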

Rattus norvegicus [18] = assay: Hepatic clearance in Sprague-Dawley rat at 1 mg/kg, iv; format: ADME, organism-based, Liver; parameters: dose 1 mg/kg, route intravenous; conditions: in vivo; method in brief: as §2
[19] = as §1; parameters: species or system Homo sapiens
Cannabinoid receptor 2 [20] = target: T2, Cannabinoid receptor 2; assay: Displacement of [3H]-CP-55,940 from human CB2 receptor expressed in CHO cells; format: cell-based
Cytochrome P450 2D6 = Cytochrome P450 2D6 (Homo sapiens, UniProt P10635); assay: Inhibition of CYP2D6; format: ADME
Cytochrome P450 2D6, sequence (P10635 whole entry): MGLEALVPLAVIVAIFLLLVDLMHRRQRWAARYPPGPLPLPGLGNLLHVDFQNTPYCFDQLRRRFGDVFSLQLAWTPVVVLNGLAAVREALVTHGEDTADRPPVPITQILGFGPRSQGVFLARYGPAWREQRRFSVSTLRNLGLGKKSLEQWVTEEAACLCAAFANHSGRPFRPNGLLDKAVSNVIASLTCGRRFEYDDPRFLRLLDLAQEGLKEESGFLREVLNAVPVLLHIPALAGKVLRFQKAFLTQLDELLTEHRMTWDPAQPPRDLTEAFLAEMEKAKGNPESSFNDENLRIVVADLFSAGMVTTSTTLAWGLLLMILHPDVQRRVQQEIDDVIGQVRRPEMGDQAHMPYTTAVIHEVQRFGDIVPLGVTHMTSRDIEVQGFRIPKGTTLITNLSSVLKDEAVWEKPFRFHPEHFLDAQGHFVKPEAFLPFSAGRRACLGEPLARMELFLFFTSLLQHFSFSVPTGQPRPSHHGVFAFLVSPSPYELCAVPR

[21] = target: Voltage-gated inwardly rectifying potassium channel KCNH2 (Homo sapiens, UniProt Q12809); assay: Displacement of [3H]dofetilide from human Erg expressed in human HEK293 cells; format: cell-based
Voltage-gated inwardly rectifying potassium channel KCNH2, sequence (Q12809 whole entry): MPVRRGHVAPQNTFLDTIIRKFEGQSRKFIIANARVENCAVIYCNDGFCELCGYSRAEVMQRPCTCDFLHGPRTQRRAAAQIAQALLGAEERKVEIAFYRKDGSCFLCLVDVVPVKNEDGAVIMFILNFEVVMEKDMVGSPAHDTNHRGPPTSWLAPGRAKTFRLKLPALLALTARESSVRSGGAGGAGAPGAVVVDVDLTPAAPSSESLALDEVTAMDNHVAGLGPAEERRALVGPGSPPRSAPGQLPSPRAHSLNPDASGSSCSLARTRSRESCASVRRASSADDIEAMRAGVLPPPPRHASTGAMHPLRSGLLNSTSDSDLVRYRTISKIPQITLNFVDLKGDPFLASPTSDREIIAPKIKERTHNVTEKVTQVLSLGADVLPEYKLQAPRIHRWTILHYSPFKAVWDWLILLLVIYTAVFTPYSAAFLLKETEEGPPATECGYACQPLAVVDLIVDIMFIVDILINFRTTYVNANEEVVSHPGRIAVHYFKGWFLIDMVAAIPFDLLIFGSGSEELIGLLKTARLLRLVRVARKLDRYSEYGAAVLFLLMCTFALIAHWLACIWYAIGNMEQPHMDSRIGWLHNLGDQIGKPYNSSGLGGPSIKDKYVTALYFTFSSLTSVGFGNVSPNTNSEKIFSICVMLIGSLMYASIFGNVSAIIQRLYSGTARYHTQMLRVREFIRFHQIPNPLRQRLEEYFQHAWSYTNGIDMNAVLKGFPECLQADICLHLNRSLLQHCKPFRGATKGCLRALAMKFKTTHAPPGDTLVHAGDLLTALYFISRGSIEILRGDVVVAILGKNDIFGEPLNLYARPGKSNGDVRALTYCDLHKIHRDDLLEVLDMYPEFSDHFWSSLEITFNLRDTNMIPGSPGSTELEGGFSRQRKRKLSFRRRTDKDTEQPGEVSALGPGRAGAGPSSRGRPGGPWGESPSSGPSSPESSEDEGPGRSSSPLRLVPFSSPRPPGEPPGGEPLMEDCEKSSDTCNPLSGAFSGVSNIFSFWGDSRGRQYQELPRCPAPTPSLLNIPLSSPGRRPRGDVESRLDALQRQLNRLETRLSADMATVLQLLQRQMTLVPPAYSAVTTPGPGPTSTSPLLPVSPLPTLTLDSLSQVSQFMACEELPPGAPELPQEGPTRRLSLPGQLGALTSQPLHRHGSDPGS
Method in brief: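 hERG affinity measured by [3H]-dofetilide displacement from hERG channels stably expressed in HEK293 cells.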

Cannabinoid receptor 1 [22] = target: T1, Cannabinoid receptor 1; assay: Agonist activity at human CB1 receptor expressed in CHO cells assessed as [35S]-GTPgammaS binding preincubated for 25 mins measured after 30 mins by scintillation proximity assay relative to control; format: functional, cell-based
Rattus norvegicus [23] = assay: Analgesic activity in monoiodoacetic acid rat model of osteoarthritic pain assessed as decrease in pain at 10 mg/kg, po measured after 29 days relative to control; format: functional, organism-based; parameters: dose 10 mg/kg
[24] = Dissociation constant, pKa of the compound; format: physicochemical
Rattus norvegicus [25] = assay: Induction of hypothermia in monoiodoacetic acid rat model of osteoarthritic pain at 0.5 mg/kg, ip; format: organism-based; parameters: dose 0.5 mg/kg, route intraperitoneal; conditions: in vivo
Method in brief: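 Rats given the non-selective cannabinoid agonist (positive control) at 0.5 mg/kg ip. Body temperature drop was the read-out, used as an in vivo marker of central CB1 receptor activation.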

For `CCN1CCN(c2nc(C)nc3c2nc(-c2ccccc2Cl)n3C)CC1`, the Kp [1] was 1, the solubility [2] was > 2000 µg/mL and the Activity (Homo sapiens [3]) was “Active”. For the same molecule, the IC50 (cytochrome P450) was > 10000 nM and the logP [4] was 3.1.

For `O=C(O)Cc1ccccc1Nc1c(Cl)cccc1Cl`, the Activity (Rattus norvegicus [5]) was “Active”.

For `COC(=O)NCCn1c(-c2ccccc2Cl)nc2c(N3CCN(C)CC3)nc(C)nc21`, the metabolised at 0.5 h, 4 µM [6] was 25%, the EC50 (Cannabinoid receptor 1 [7]) was > 100000 nM and the Efficacy (Cannabinoid receptor 2 [8]) was 79.5%. The EC50 (Cannabinoid receptor 2 [9]) was 47.5 nM, the metabolised at 0.5 h, 4 µM [10] was 62% and the Ratio EC50 (Homo sapiens [11]) was > 2110. The metabolised at 0.5 h, 4 µM [12] was 14%.

In the case of `Cc1nc(N2CCC(C)CC2)c2cc(-c3ccccc3)sc2n1`, the metabolised at 0.5 h, 4 µM [6] is reported as 93%, the EC50 (Cannabinoid receptor 1 [7]) is reported as > 100000 nM and the Efficacy (Cannabinoid receptor 2 [8]) is reported as 85.3%. The EC50 (Cannabinoid receptor 2 [9]) was 199 nM, the metabolised at 0.5 h, 4 µM [10] was 75% and the Ratio EC50 (Homo sapiens [11]) was > 502. The metabolised at 0.5 h, 4 µM [12] was 49%.

In the case of `CCN1CCN(c2nc(C)nc3sc(-c4ccccc4)cc23)CC1`, the metabolised at 0.5 h, 4 µM [6] is reported as 94%, the EC50 (Cannabinoid receptor 1 [7]) is reported as 2600 nM and the solubility [13] is reported as > 200 µM. The Efficacy (Cannabinoid receptor 2 [8]) was 84.5%, the Vd [14] was 10 L/kg and the EC50 (Cannabinoid receptor 2 [9]) was 24.8 nM. It also gave a bioavailability [15] of 91%, a metabolised at 0.5 h, 4 µM [10] of 97% and a Ki (Cannabinoid receptor 2 [16]) of 16 nM. The Activity (Rattus norvegicus [17]) was “inactive”, the CLH (Rattus norvegicus [18]) was 90 mL/min/kg and the Ki [19] was 1000 nM. For the same molecule, the Ki (Cannabinoid receptor 2 [20]) was 82 nM, the IC50 (Cytochrome P450 2D6) was 3000 nM and the Ratio EC50 (Homo sapiens [11]) was 104. For the same molecule, the metabolised at 0.5 h, 4 µM [12] was 73%, the logP [4] was 3.7 and the IC50 [21] was > 10000 nM. For the same molecule, the Efficacy (Cannabinoid receptor 1 [22]) was 73.6%, the Activity (Rattus norvegicus [23]) was “Active” and the pKa [24] was 7.5.

In the case of `CC(=O)N1CCN(c2nc(C)nc3sc(-c4ccccc4)cc23)CC1`, the metabolised at 0.5 h, 4 µM [6] is reported as 28%, the EC50 (Cannabinoid receptor 1 [7]) is reported as > 100000 nM and the solubility [13] is reported as 41 µM (≈ 14.5 µg/mL). It also gave an Efficacy (Cannabinoid receptor 2 [8]) of 95.4%, an EC50 (Cannabinoid receptor 2 [9]) of 184 nM and a metabolised at 0.5 h, 4 µM [10] of 62%. For the same molecule, the Ratio EC50 (Homo sapiens [11]) was > 543 and the metabolised at 0.5 h, 4 µM [12] was 25%.

With `CCCCCCC(C)(C)c1ccc([C@@H]2C[C@H](O)CC[C@H]2CCCO)c(O)c1` [CP-55940] the Activity (Rattus norvegicus [25]) was “Toxic”.

With `Cc1nc(N2CCN(C)CC2)c2cc(-c3ccccc3)sc2n1` the metabolised at 0.5 h, 4 µM [6] was 95%, the EC50 (Cannabinoid receptor 1 [7]) was 5910 nM and the Efficacy (Cannabinoid receptor 2 [8]) was 90.6%. The EC50 (Cannabinoid receptor 2 [9]) was 44.4 nM, the metabolised at 0.5 h, 4 µM [10] was 97% and the Ratio EC50 (Homo sapiens [11]) was 133. It also gave a metabolised at 0.5 h, 4 µM [12] of 56% and an Efficacy (Cannabinoid receptor 1 [22]) of 70.9%.
